Experimental data as given in ChEMBL document CHEMBL1139465, “Synthesis, molecular modeling studies, and selective inhibitory activity against monoamine oxidase of 1-thiocarbamoyl-3,5-diaryl-4,5-dihydro-(1H)- pyrazole derivatives” (J Med Chem, 2005).

Tests used:
[1] = target: T1, Amine oxidase [flavin-containing] B (Bos taurus, UniProt P56560); assay: Inhibition of bovine brain mitochondria MAOB
T1 sequence (P56560 whole entry): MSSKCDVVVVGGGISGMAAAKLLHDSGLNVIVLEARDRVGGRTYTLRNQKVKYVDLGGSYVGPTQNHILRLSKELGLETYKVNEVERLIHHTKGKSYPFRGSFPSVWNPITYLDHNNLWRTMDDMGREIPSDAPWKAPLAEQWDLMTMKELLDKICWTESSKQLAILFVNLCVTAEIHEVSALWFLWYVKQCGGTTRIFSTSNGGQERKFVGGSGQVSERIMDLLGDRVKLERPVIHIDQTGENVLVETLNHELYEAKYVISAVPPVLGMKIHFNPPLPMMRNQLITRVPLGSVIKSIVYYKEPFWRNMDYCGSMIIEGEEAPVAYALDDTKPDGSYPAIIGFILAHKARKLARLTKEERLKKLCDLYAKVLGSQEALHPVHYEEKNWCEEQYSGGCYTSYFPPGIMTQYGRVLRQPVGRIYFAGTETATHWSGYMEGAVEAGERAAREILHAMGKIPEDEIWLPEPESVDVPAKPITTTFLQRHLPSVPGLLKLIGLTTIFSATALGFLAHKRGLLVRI
Outline: (§1)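 Beef brain mitochondria isolated per Basford, 6 mg/mL, in 0.25 M potassium phosphate pH 7.4. Preincubation 30 min at 38 °C with 0.5 µM L-deprenyl (MAO-A) or 0.05 µM clorgyline (MAO-B). Inhibitor in DMSO, […]. Kynuramine at four final levels, 5 µM–0.1 mM, 30 min at 38 °C. Perchloric acid stop, fluorimetric read. Ki from Dixon plots; ≥3 experiments in duplicate.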

[2] = species: Bos taurus; assay: Selectivity index, ratio of Ki for MAOA to Ki for MAOB in bovine brain mitochondria
[3] = target: T2, Amine oxidase [flavin-containing] A (Bos taurus, UniProt P21398); assay: Inhibition of bovine brain mitochondria MAOA; outline: as §1
T2 sequence (P21398 whole entry): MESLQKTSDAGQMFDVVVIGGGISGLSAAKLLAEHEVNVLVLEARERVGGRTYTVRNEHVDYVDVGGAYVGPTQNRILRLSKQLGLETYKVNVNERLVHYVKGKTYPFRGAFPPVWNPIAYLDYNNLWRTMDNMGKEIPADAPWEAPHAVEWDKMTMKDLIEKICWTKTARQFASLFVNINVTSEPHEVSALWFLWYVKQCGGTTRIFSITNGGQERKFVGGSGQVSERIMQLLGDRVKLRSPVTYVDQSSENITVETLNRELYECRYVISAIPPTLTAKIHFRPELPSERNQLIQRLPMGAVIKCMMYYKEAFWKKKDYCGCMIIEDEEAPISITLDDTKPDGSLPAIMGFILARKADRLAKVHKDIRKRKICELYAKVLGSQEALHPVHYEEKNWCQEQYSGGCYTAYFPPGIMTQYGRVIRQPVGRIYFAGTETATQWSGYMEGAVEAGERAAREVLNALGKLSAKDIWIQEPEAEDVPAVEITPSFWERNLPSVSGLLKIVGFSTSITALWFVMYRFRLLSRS

[4] = species: Bos taurus; assay: Selectivity index, ratio of Ki for MAOB to Ki for MAOA in bovine brain mitochondria
Outline: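 SI computed as Ki(MAO-B)/Ki(MAO-A). Both Ki values are from the fluorimetric kynuramine assay on bovine brain mitochondria, with isoforms isolated by L-deprenyl or clorgyline preincubation. Ki from Dixon plots; means of at least three experiments.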

| SMILES | Ki [1] [µM] | Ratio Ki [2] | Ki [3] [µM] | Ratio Ki [4] |
| --- | --- | --- | --- | --- |
| NC(=S)N1N=C(c2cccs2)CC1c1ccco1 (stereo unspecified) | 0.02 | 2.5 | 0.05 | 0.4 |
| NC(=S)N1N=C(c2cccs2)CC1c1cccs1 (stereo unspecified) | 0.05 | 0.54 | 0.027 | 1.85 |
| NC(=S)N1N=C(c2cccs2)CC1c1ccc(Cl)cc1 (stereo unspecified) | 0.006 | 6.8 | 0.041 | 0.14 |
| NC(=S)N1N=C(c2ccc(F)cc2)CC1c1ccc(Cl)cc1 (stereo unspecified) | 1 | 0.006 | 0.006 | 166 |
| Cc1ccc(C2=NN(C(N)=S)C(c3ccc(C)cc3)C2)cc1 (stereo unspecified) | 0.01 | 0.6 | 0.006 | 1.6 |
| Cc1ccc(C2CC(c3cccs3)=NN2C(N)=S)cc1 (stereo unspecified) | 0.01 | 5 | 0.05 | 0.2 |
| NC(=S)N1N=C(c2ccc(F)cc2)C[C@@H]1c1ccc(Cl)cc1 | 1.4 | 0.008 | 0.012 | 116 |
| Cc1ccc(C2=NN(C(N)=S)C(c3ccco3)C2)cc1 (stereo unspecified) | 0.17 | 0.02 | 0.004 | 42.5 |
| NC(=S)N1N=C(c2ccc(F)cc2)CC1c1ccco1 (stereo unspecified) | 0.37 | 0.021 | 0.008 | 46.2 |

More lines, now with the values ahead:

| Ki [1] [µM] | Ratio Ki [2] | Ki [3] [µM] | Ratio Ki [4] | SMILES |
| --- | --- | --- | --- | --- |
| 0.0015 | 20.7 | 0.031 | 0.05 | Cc1ccc(C2=NN(C(N)=S)C(c3ccc(Cl)cc3)C2)cc1 (stereo unspecified) |
| 0.001 | 50 | 0.05 | 0.02 | Cc1ccc(C2=NN(C(N)=S)[C@H](c3ccc(Cl)cc3)C2)cc1 |
| 0.0027 | 4.8 | 0.013 | 0.2 | Cc1ccc(C2=NN(C(N)=S)[C@@H](c3ccc(Cl)cc3)C2)cc1 |
| 0.05 | 0.14 | 0.007 | 7.1 | Cc1ccc(C2CC(c3ccc(F)cc3)=NN2C(N)=S)cc1 (stereo unspecified) |
| 2.4 | 0.002 | 0.005 | 480 | NC(=S)N1N=C(c2ccc(F)cc2)C[C@H]1c1ccc(Cl)cc1 |
